Most compounds without a hit are left out; they make up all but 2.3% or so of the library.
CSN inh: blocks human CSN-mediated cullin deneddylation; Q92905; Purified CSN, SCF-Nedd8-OG deneddylation, fluorescence polarization; inhibition, % at 12.5 µM; 360,000 tested, 0.38% active; AID 651999;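 active means pattern-corrected inhibition above about 35%, with an unprinted fluorescence ratio check between 0.5 and 1.5, limit read from the data, passing the limit was not always enough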;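 further: 0% = enzyme with substrate and 100% = substrate without enzyme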
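Assay system: purified human Csn5 enzyme expressed in HEK293T cells; measure: % inhibition; also added: SCFSkp2-Nedd8OG substrate at 10 nM final; technique: fluorescence polarization; times: reaction 90 min, room temperature; medium: Tris buffer pH 7.5, NaCl, DTT, Tween-20, trehalose, ovalbumin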
SUMO1 PPI mod: alters human SUMO1 binding to SIM partners | SUMO1 binding to a labelled peptide, TR-FRET, 1 h | inhibition, % at 20 µM | P63165 | 360,000 tested, 0.33% active; in the data active means inhibition above about 37%
Rpn11 inh: Rpn11 (human) deubiquitinase inhibition; O00487; human 26S proteasome, Ub4-pepOG fluorescence polarization; 20S core pre-blocked with epoxomicin; inhibition, % at 20 µM; 360,000 tested, 0.59% active;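 active means inhibition at 20 µM, scaled to each plate's controls, above about 33%, limit read from the data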
DNMT1 block: inhibitors of human DNMT1. P26358. DNMT1 molecular beacon, Hinp1I cleavage, fluorescence. inhibition (reported as % activation of signal), % at 10 µM. 360,000 tested, 0.83% active; in the data active means inhibition above about 50%
MT1-MMP act inh: inhibitors of human MT1-MMP activation; HT1080 RFP-PRO-GFP cells, GFP/RFP ratio fluorescence, overnight; percent of plate control window, DMSO zero; 360,000 tested, 0.061% active; P50281; GFP/RFP ratio change, % at 20 µM;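 active means GFP/RFP ratio change of at least 30% with cell ATP level not reduced by more than half and red fluorescence within 50% of control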
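Assay system: RFP-PRO-GFP reporter HT1080 cells; read-out basis: GFP/RFP fluorescence ratio; benchmarks: DMSO wells and RFP-L50D-GFP cells; doses: 20 µM single dose, 1% DMSO; schedule: overnight cell settling, then overnight compound exposure, 37 °C, 5% CO2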
SKN-1 inh: blocks SKN-1 activity in C. elegans. 360,000 tested, 0.49% active. C. elegans VP596 Pgst-4::GFP/RFP ratio, acrylamide-induced, 24 h. inhibition, % at 21.8 µM;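 active means interference check ratio from 0.5 to 1.5 plus GFP to RFP signal ratio inhibition reaching or exceeding a fixed threshold, cut at about 30% in these data, passing the limit was not always enough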
Rpn11 inh conf: confirmation of human proteasome Rpn11 inhibitors; inhibition, % at 20 µM; purified human 26S proteasome, Ub4-pepOG fluorescence polarization; proteasome pretreated with epoxomicin; shares compounds with Rpn11 inh; 1,900 tested, 29% active
MMP-2 counter: blocks human MMP-2, flagging nonselective RPN11 hits | 1,900 tested, 4% active | shares compounds with Rpn11 inh | inhibition, % at 20 µM | recombinant MMP-2, FRET peptide cleavage fluorescence;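 further: human MMP-2 activated beforehand with APMA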
Target sequence (P08253 whole entry, looked up): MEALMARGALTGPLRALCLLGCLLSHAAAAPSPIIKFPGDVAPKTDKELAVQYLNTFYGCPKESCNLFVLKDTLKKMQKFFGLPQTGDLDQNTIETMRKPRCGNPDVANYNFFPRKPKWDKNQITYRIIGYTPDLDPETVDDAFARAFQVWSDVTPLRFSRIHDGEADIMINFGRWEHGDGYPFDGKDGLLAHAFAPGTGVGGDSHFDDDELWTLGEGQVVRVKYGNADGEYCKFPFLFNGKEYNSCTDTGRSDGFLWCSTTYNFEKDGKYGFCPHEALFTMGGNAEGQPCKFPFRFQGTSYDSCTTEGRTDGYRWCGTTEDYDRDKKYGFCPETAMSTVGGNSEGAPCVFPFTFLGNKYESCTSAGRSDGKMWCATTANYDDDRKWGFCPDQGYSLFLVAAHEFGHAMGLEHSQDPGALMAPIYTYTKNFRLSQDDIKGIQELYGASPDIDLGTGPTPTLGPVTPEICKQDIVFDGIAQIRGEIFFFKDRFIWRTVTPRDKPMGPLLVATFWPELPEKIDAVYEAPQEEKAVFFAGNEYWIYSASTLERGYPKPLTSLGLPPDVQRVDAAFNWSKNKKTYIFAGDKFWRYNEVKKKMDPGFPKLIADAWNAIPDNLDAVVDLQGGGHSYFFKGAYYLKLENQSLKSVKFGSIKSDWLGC
Thrombin inh: thrombin (bovine) inhibition counter-screen; shares compounds with Rpn11 inh; bovine thrombin cleavage of Ub4-pepOG, fluorescence polarization; inhibition, % at 20 µM; 1,900 tested, 13% active;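 active means mean inhibition at least 40% at 20 µM, or signal 3 deviations below plate average, so some actives read negative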;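 further: plate controls were thrombin with DMSO for no effect and buffer wells lacking thrombin for full effect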
Numbers without * were called inactive; . = not tested or not shown; + = active, no number. Unless noted, no stated cut-off is given here; in the data, active means inhibition above about 40%; inactive means the rest.

SMILES	CSN inh	SUMO1 PPI mod	Rpn11 inh	DNMT1 block	MT1-MMP act inh	SKN-1 inh	Rpn11 inh conf	MMP-2 counter	Thrombin inh
COc1ccc(/C=C2\Oc3cc(OCC(=O)N4CCC[C@H]4C(=O)O)ccc3C2=O)c(OC)c1	13.5	3.6	58.6*	2.4	-0.4	-4.8	142.1*	-1.0	87.4*
COCC(=O)N[C@H]1CC[C@@H](CC(=O)NCc2ccccc2OC)O[C@@H]1CO	-3.9	2.8	.	.	2.6	-9.4	.	.	.
COc1ccc2c(c1)C1=NN(/C(C)=C/C(C)=O)C(c3cccc(F)c3)C1CC2 (stereo not drawn)	5.4	-5.4	58.8*	-15.6	-6.9	23.7	15.2	-0.2	7.5
COc1ccccc1C(=O)Nc1nnc(-c2ccc(F)cc2)s1	0.1	-10.7	4.9	1.9	-5.4	15.1	.	.	.
CCCNC(=O)C1(C)CCN1C(=O)c1ccc(C(C)(C)C)cc1 (stereo not drawn)	1.8	3.8	-4.8	-2.2	9.5	-10.5	.	.	.
CN(C)S(=O)(=O)c1ccc(C(=O)NCc2cccs2)cc1	-6.5	-1.3	-3.5	0.9	-4.4	-17.0	.	.	.
COC(=O)C(C(=O)OC)c1ccccc1CNS(=O)(=O)c1ccc(C)cc1	1.0	-3.0	.	.	0.2	5.2	.	.	.
O=C(N/N=C/c1ccc(-c2ccc(S(=O)(=O)Nc3ncccn3)cc2)o1)c1cc2ccccc2cc1O	31.9	38.9*	50.4*	85.5*	1.3	7.4	50.9*	-19.1	35.5
COC(=O)[C@@]12C[C@@H](CC(=O)NCC3CCCCC3)C(=O)N(Cc3ccc4c(c3)OCO4)C1=CCC(C)(C)C2	-1.1	4.1	.	.	-2.0	0.1	.	.	.
O=C(NCc1ccco1)C1CCCCN1S(=O)(=O)c1ccc(F)cc1 (stereo not drawn)	-0.9	2.2	+	-0.4	-0.6	-0.1	-6.6	-2.8	-7.1
Cc1ccc(NC(=O)CSc2nc3[nH]ncc3c(=O)[nH]2)cc1Cl	-0.5	9.7	51.2*	-8.7	-2.3	11.8	-9.2	-21.9	-9.6
Cc1noc(-c2ccccc2)c1NC(=O)Nc1ccc2nc([C@H]3C[C@H](O)[C@@H](CO)O3)[nH]c2c1	-4.9	-1.4	8.4	-8.5	7.5	13.4	.	.	.
O=C(NC1CCCC1)C(c1ccccn1)N(Cc1ccccc1F)C(=O)c1csnn1 (stereo not drawn)	-5.6	6.5	56.5*	-1.2	-0.6	13.1	-21.9	-21.0	-26.6
CCOC(=O)NC(=O)CSc1nc(C)cc(C(F)(F)F)c1C#N	12.1	-13.3	32.2	1.6	-29.1	30.7	.	.	.
O=C(N/N=C/c1ccc(O)c(Br)c1)c1cc2c(ccc3ccccc32)o1	4.7	-1.0	0.6	-3.9	1.7	-1.8	.	.	.
CCCCCCOC(=O)c1ccc(N)cc1	1.8	4.3	2.8	0.4	-2.8	11.1	.	.	.
CCn1c2ccccc2c2cc(/C=N/NC(=O)c3cccc(C)c3)ccc21	45.3*	0.5	147.3*	-4.8	-4.3	45.1*	1.9	3.9	-11.8
Cc1cc(=O)oc2cc(OCc3ccc(C(=O)OCC(=O)N(C)C4CCS(=O)(=O)C4)cc3)ccc12 (stereo not drawn)	2.5	1.9	1.5	0.5	-4.7	5.9	.	.	.

High-throughput results deposited in PubChem BioAssay by Sanford-Burnham Center for Chemical Genomics.
